Columns and labels:
[1] = folding enthalpy; higher = less favourable; fluorescence melt of hairpins on a sequencing array, two-state fit; settings: sodium 0.088 M
Procedure, shortened: (§1)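 In 50 mM Na-HEPES pH 8.0 containing 25 mM NaCl, hairpins from the library on a sequenced MiSeq flow cell were imaged for Cy3 fluorescence at 2.5 °C steps up to 60 °C, with Cy3 and quencher oligos annealed. After normalisation to pre-quench Cy3 and to control constructs, two-state fits with bootstrapping gave melting temperature and folding enthalpy. Four replicates were combined by inverse-variance weighting, and fitted temperatures were shifted up by 9.35 °C to match UV melts.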

[2] = melting temperature; fluorescence melt of hairpins on a sequencing array, two-state fit, raised by 9.35 °C to match UV melts; settings: sodium 0.088 M
Procedure, shortened: as §1

Sequence | folding enthalpy [1] | Tm [2]
GAGAGCGAAAGCTGGCTC ((((((....)))..))) | -13.5 kcal/mol | 37.2 °C
GCGATCTCGAAAGAGCGC (((..(((....)))))) | -33.1 kcal/mol | 56.3 °C
GCCGCCGAAAGGCACGGC ((((((....)))..))) | -16.7 kcal/mol | 62.6 °C
GACGCGGGAAACCGCACC (..((((....))))..) | -8.05 kcal/mol | 32.2 °C
GGCCAAGGAAACTTGGTC (.(((((....))))).) | -35.1 kcal/mol | 53.3 °C
GATCAGCTCTCTGATC ((((((....)))))) | -36.9 kcal/mol | 49.3 °C
CGACACGGAAACGTCTCG (((.(((....))).))) | -26.8 kcal/mol | 35.9 °C
GCGCGGCGAAAGCCCAGC ((..(((....)))..)) | -16 kcal/mol | 57.5 °C
GATCTCACCAGAGATC ((((((....)))))) | -31.9 kcal/mol | 54.5 °C
GATCTGCGTGCAGATC ((((((....)))))) | -34.5 kcal/mol | 66.7 °C
GTGCACGGAAACGCACAC (((..((....))..))) | -19.9 kcal/mol | 38.5 °C
GATCGTGCATACGATC ((((((....)))))) | -37.7 kcal/mol | 60.5 °C
GTGATACGAAAGTACCAC (((.(((....))).))) | -32.7 kcal/mol | 45.6 °C
GTGTGGGGAAACCCATAC ((.((((....)))).)) | -30.9 kcal/mol | 49.2 °C
GATCTGTCCACAGATC ((((((....)))))) | -40.8 kcal/mol | 55.6 °C
GCCTTGGGAAACTGAGGC ((((..(....)..)))) | -29.9 kcal/mol | 45.1 °C
GAGTGAGGAAACTCACTC (((((((....))))))) | -40.6 kcal/mol | 61.6 °C
GATCGACTGGTCGATC ((((((....)))))) | -37.5 kcal/mol | 62.7 °C
CGCTTCGGAAACGAGCG (((.(((....)))))) | -27.1 kcal/mol | 49.3 °C
GATCACGCCTGTGATC ((((((....)))))) | -49.5 kcal/mol | 59.4 °C
GCCATCGAAAGATTAGGC ((((((....)))..))) | -30.7 kcal/mol | 43.4 °C
GCCAGCGGAAACGTTGGC ((((.((....)).)))) | -38.9 kcal/mol | 59.4 °C
GATCTCTTACGAGATC ((((((....)))))) | -44.7 kcal/mol | 52.2 °C

Sequence | folding enthalpy [1] | Tm [2]
GTCGAGAAATCGAC (((((....))))) | -26.8 kcal/mol | 55.5 °C
GCTGGGCGAAAGCTCCGC ((.(.((....)).).)) | -20.4 kcal/mol | 41.8 °C
GATAAACGAAAGTTCATC (((.(((....))).))) | -27.3 kcal/mol | 29.2 °C
GGAGTCGAAAGACGATCC ((((((....)))..))) | -12.3 kcal/mol | 46 °C
GAACGTGGAAACACATTC (((.(((....))).))) | -17.1 kcal/mol | 32.9 °C
GGGACAGGAAACCGTCCC (((((.(....).))))) | -36.2 kcal/mol | 52.8 °C
GCTTAACGAAAGTTCAGC (((.(((....))).))) | -31.6 kcal/mol | 44.4 °C
GATCGCGAAAGCGTATC ((((((....))).))) | -15.5 kcal/mol | 51.8 °C
GGCCCCGCGAAAGCGGCC (((..(((....)))))) | -9.49 kcal/mol | 41 °C
GATCTATAACTAGATC ((((((....)))))) | -34.2 kcal/mol | 36.7 °C
GATCGGGAGACCGATC ((((((....)))))) | -32.6 kcal/mol | 63.8 °C
GAGCGCCGAAAGGCCTC (((.(((....)))))) | -14.6 kcal/mol | 59.8 °C
TACGTGAAAACGTA (((((....))))) | -16.8 kcal/mol | 43.5 °C
CGGTCGGAAACGACACCG ((((((....)))..))) | -11 kcal/mol | 38 °C
GTGGCCGAAAGGCGTCAC ((((((....)))..))) | -12.2 kcal/mol | 43.5 °C
GATCAGCACTCTGATC ((((((....)))))) | -30.8 kcal/mol | 49.9 °C
GCTGGCGAAAGCCAAAGC ((((((....)))..))) | -18.2 kcal/mol | 53.5 °C
GATCATGGCCATGATC ((((((....)))))) | -49.5 kcal/mol | 56.3 °C
GCATATGGAAACATACGC ((.((((....)))).)) | -26.3 kcal/mol | 35.4 °C
CGCGTCGGAAACGAGCG (((.(((....)))))) | -31.7 kcal/mol | 54.9 °C
GAATCCCCGAAAGGGTTC (((..(((....)))))) | -14.4 kcal/mol | 31 °C
GTCTGAGCGAAAGCTGAC (((..(((....)))))) | -17.6 kcal/mol | 41.2 °C
GCAATAGGAAACTACTGC (((.(((....))).))) | -14.5 kcal/mol | 29.8 °C
